From paper PMC6583925 (Journal of medicinal chemistry, 2019)

Tests used:
THP1 cells = assay: cell viability assay; assay type: cell-based, human; settings: 72 h, CellTiter-Glo
Method in brief: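 THP-1 cells maintained in RPMI 1640 with 10% heat-inactivated FBS and 0.05 mM 2-mercaptoethanol at 2×105 to 1×10^6 cells/ml. Seeded at 3,000 cells per well; test compound added after 24 h at final 0.1 to 10 μM. After 72 h incubation, viability was read by CellTiter-Glo luminescence and normalized to vehicle-treated controls.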

[1] = 30 mg/kg, cited from earlier work
[2] = mice, four weeks of inhibitor treatment; cited from earlier work
[3] = test system: brain lyso-PS/PI and C20:4 PS content; settings: mice; cited from earlier work
[4] = test system: lymphocytic choriomeningitis virus (LCMV) clone 13; settings: mice; cited from earlier work
THP-1 macrophages = assay: cytokine measurements in M1-polarized THP-1 macrophages; assay type: cell-based, human; settings: M1 stage THP-1 macrophages; DO264 0.1, 0.5, 1 μM, DO271 1 μM; 6 and 24 h
ABHD12 = molecular target: T1, ABHD12 (Homo sapiens, UniProt Q8N2K0); settings: cited from earlier work
T1 sequence (Q8N2K0 1-398): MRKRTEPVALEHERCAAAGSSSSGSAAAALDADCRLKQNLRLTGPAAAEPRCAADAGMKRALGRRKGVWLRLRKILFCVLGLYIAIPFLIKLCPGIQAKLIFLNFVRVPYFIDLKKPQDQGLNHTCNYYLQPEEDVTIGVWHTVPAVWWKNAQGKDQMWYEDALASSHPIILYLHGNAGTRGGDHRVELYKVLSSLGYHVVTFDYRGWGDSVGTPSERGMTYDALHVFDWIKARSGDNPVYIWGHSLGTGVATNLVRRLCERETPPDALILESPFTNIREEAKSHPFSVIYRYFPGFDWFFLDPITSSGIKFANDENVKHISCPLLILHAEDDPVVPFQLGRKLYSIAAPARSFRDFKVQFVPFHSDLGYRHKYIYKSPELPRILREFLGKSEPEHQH

[5] = test system: broader panel of cell lines; assay: cell viability assay; assay type: cell-based; settings: all cell lines, 72 h
serine hydrolases = assay: selectivity by gel-based ABPP with FP-Rh in mouse brain proteome; assay type: biochemical; settings: FP-Rh probe
Method in brief: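 Mouse brain homogenised in DPBS and cleared at 1,400 × g. Membranes pelleted at 16,000 × g (45 min, 4 °C) and resuspended in DPBS; used at 1 mg/mL. Test compound pretreatment: (thio)ureas 20 min at room temperature, NHH-carbamates 45 min at 37 °C. FP-Rh labelling (1 μM final) 45 min at 37 °C. Readout: 10% SDS-PAGE, in-gel fluorescence, band intensities quantified.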

FC(F)(F)Oc1ccc(Oc2ccnc(N3CCC(NC(=S)Nc4cccnc4)CC3)c2Cl)c(Cl)c1 [DO264]
concentration that impaired the viability of THP1 cells (THP1 cells): ≥ 5 µM
toxicity in mice ([1]; treatment for several weeks): without overt signs of toxicity
total exposure levels in the periphery and brain ([1]; mice, p.o. or i.p. dosing): 3 to 9 µM
auditory defects [2]: did not exhibit the auditory defects observed in ABHD12–/– mice
brain lyso-PS/PI and C20:4 PS content [3]: substantial elevations
immunological responses to LCMV clone 13 infection [4]: heightened immunological responses
CCL3 level (THP-1 macrophages): elevated
CCL4 level (THP-1 macrophages): elevated
IL-1β level (THP-1 macrophages): concentration-dependent increases
TNF-α level (THP-1 macrophages): concentration-dependent increases
concentration giving full engagement of ABHD12 (ABHD12): 1 µM
cytotoxicity at 1 μM [5]: without displaying cytotoxicity
selectivity / off-targets among serine hydrolases (serine hydrolases): excellent selectivity over other serine hydrolases
